Laboratory results taken from ChEMBL document CHEMBL4152327, “Homopiperazine-rhodamine B adducts of triterpenoic acids are strong mitocans” (Eur J Med Chem, 2018).

How the values were obtained:
[1] = tested on: A2780; experiment: Cytotoxicity against human A2780 cells after 96 hrs by SRB assay; format: functional, cell-based; conditions: A2780, 96 h
Method in brief: (§1)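 SRB assay; cells exposed to compound for 96 h. EC50 in µM averaged from three independent experiments, each in triplicate, with 95% confidence interval and mean ± standard mean error. Assay cut-off 30 µM.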

[2] = tested on: NIH3T3; experiment: Cytotoxicity against mouse NIH/3T3 cells after 96 hrs by SRB assay; format: cell-based; conditions: NIH3T3, 96 h; method in brief: as §1
[3] = tested on: HT-29; experiment: Cytotoxicity against human HT-29 cells after 96 hrs by SRB assay; format: functional, cell-based; conditions: HT-29, 96 h; method in brief: as §1
[4] = tested on: MCF7; experiment: Cytotoxicity against human MCF7 cells after 96 hrs by SRB assay; format: functional, cell-based; conditions: MCF7, 96 h; method in brief: as §1
[5] = tested on: A-375; experiment: Cytotoxicity against human A375 cells after 96 hrs by SRB assay; format: functional, cell-based; conditions: A-375, 96 h; method in brief: as §1
[6] = tested on: SW-1736; experiment: Cytotoxicity against human SW1736 cells after 96 hrs by SRB assay; format: functional, cell-based; conditions: SW-1736, 96 h; method in brief: as §1
[7] = Selectivity index, ratio of EC50 for mouse NIH/3T3 cells to EC50 for human A2780 cells; format: toxicity; conditions: NIH/3T3 cells and A2780 cells, read-out: Ratio EC50
[8] = Drug uptake in mitochondria of human A2780 cells at 100 nM after 24 hrs by rhodamine 123 staining-based fluorescence microscopic method; format: ADME; conditions: a2780, 24 h, 0.1 µM
Method in brief: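 A2780 cells, about 1·10^6 per 25 cm² flask, grown 24 h, then given fresh medium containing compound for 24 h (blank medium as control). Cells collected, centrifuged at 1200 rpm and 4 °C, washed in PBS, then mixed with Hoechst 33342/Rhodamine 123 solution (10 µg/ml). Incubated 30 min at 37 °C in the dark, washed, and viewed by epifluorescence microscopy.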

Drug uptake [8] | SMILES | EC50 [1] | EC50 [2] | EC50 [3] | EC50 [4] | EC50 [5] | EC50 [6] | selectivity ratio [7]
– | CC(=O)O[C@@H]1CC[C@@]2(C)[C@@H](CC[C@]3(C)[C@@H]2C(=O)C=C2[C@@H]4[C@@H](C)[C@H](C)CC[C@]4(C)CC[C@]23C)[C@@]1(C)C(=O)N1CCCNCC1 | 2850 nM | 900 nM | 1990 nM | 2410 nM | 3210 nM | – | –
– | C=C(C)[C@@H]1CC[C@]2(C(=O)N3CCCNCC3)CC[C@]3(C)[C@H](CC[C@@H]4[C@@]5(C)CC[C@H](OC(C)=O)C(C)(C)[C@@H]5CC[C@]43C)[C@@H]12 | 1610 nM | 1050 nM | 1470 nM | 1520 nM | – | 1840 nM | –
– | CC(=O)O[C@@H]1CC[C@@]2(C)[C@@H](CC[C@]3(C)[C@@H]2C(=O)C=C2[C@@H]4[C@@H](C)[C@H](C)CC[C@]4(C)CC[C@]23C)[C@@]1(C)C(=O)NCc1ccccc1 | 10800 nM | 28100 nM | 20200 nM | 9800 nM | 13700 nM | – | –
– | CCN(CC)c1ccc2c(-c3ccccc3C(=O)N3CCCN(C(=O)[C@]4(C)[C@@H]5CC[C@]6(C)[C@H](C(=O)C=C7[C@@H]8[C@@H](C)[C@H](C)CC[C@]8(C)CC[C@]76C)[C@@]5(C)CC[C@H]4OC(C)=O)CC3)c3ccc(=[N+](CC)CC)cc-3oc2c1 | 450 nM | 400 nM | 500 nM | 390 nM | 510 nM | – | –
– | CCN(CC)c1ccc2c(-c3ccccc3C(=O)N3CCCN(C(=O)[C@@]4(C)CC[C@]5(C)CC[C@]6(C)C(=CC(=O)[C@@H]7[C@@]8(C)CC[C@H](OC(C)=O)C(C)(C)[C@@H]8CC[C@]76C)[C@@H]5C4)CC3)c3ccc(=[N+](CC)CC)cc-3oc2c1 | 220 nM | 330 nM | 280 nM | 220 nM | 760 nM | 220 nM | –
– | CC(=O)O[C@H]1CC[C@]2(C)[C@H]3CC=C4[C@@H]5CC(C)(C)CC[C@]5(C(=O)N5CCCNCC5)CC[C@@]4(C)[C@]3(C)CC[C@H]2C1(C)C | 2310 nM | 1230 nM | 1300 nM | 1500 nM | 2300 nM | 3250 nM | –
– | CCN(CC)c1ccc2c(-c3ccccc3C(=O)O[C@@H]3CC[C@@]4(C)[C@@H](CC[C@]5(C)[C@@H]4C(=O)C=C4[C@@H]6[C@@H](C)[C@H](C)CC[C@]6(C)CC[C@]45C)[C@@]3(C)C(=O)OC)c3ccc(=[N+](CC)CC)cc-3oc2c1 | 300 nM | 190 nM | 290 nM | 230 nM | 360 nM | – | –
– | C[C@H]1[C@H](C)CC[C@]2(C)CC[C@]3(C)C(=CC(=O)[C@@H]4[C@@]5(C)CC[C@@H](O)[C@](C)(C(=O)OCc6ccccc6)[C@@H]5CC[C@]43C)[C@H]12 | 30100 nM | > 30000 nM | 28800 nM | 26400 nM | 24800 nM | 24800 nM | –
– | CCN(CC)c1ccc2c(-c3ccccc3C(=O)O[C@H]3CC[C@@]4(C)[C@@H](CC[C@]5(C)[C@@H]4C(=O)C=C4[C@@H]6[C@@H](C)[C@H](C)CC[C@]6(C)CC[C@]45C)[C@@]3(C)C(=O)NCc3ccccc3)c3ccc(=[N+](CC)CC)cc-3oc2c1 | 530 nM | 400 nM | 550 nM | 490 nM | 590 nM | – | –
– | CC(=O)O[C@H]1CC[C@]2(C)[C@H]3CC=C4[C@@H]5[C@@H](C)[C@H](C)CC[C@]5(C(=O)N5CCCNCC5)CC[C@@]4(C)[C@]3(C)CC[C@H]2C1(C)C | 2210 nM | 1810 nM | 1880 nM | 1610 nM | 1950 nM | – | –
– | C[C@H]1[C@H](C)CC[C@]2(C)CC[C@]3(C)C(=CC(=O)[C@@H]4[C@@]5(C)CC[C@@H](O)[C@](C)(C(=O)NCc6ccccc6)[C@@H]5CC[C@]43C)[C@H]12 | 10000 nM | 4900 nM | 10700 nM | 7300 nM | 12800 nM | – | –
– | CC(=O)O[C@H]1CC[C@]2(C)[C@H]3C(=O)C=C4[C@@H]5C[C@@](C)(C(=O)N6CCCNCC6)CC[C@]5(C)CC[C@@]4(C)[C@]3(C)CC[C@H]2C1(C)C | 12000 nM | 12300 nM | 5110 nM | 10700 nM | 18700 nM | 18700 nM | –
– | CCN(CC)c1ccc2c(-c3ccccc3C(=O)N3CCCN(C(=O)[C@]45CC[C@@H](C)[C@H](C)[C@H]4C4=CC[C@@H]6[C@@]7(C)CC[C@H](OC(C)=O)C(C)(C)[C@@H]7CC[C@@]6(C)[C@]4(C)CC5)CC3)c3ccc(=[N+](CC)CC)cc-3oc2c1 | 20 nM | 140 nM | 40 nM | 30 nM | 40 nM | 40 nM | –
– | CCN(CC)c1ccc2c(-c3ccccc3C(=O)O[C@H]3CC[C@@]4(C)[C@@H](CC[C@]5(C)[C@@H]4C(=O)C=C4[C@@H]6[C@@H](C)[C@H](C)CC[C@]6(C)CC[C@]45C)[C@@]3(C)C(=O)OCc3ccccc3)c3ccc(=[N+](CC)CC)cc-3oc2c1 | 1320 nM | 1010 nM | 1710 nM | 1380 nM | 1520 nM | – | –
Active | CCN(CC)c1ccc2c(-c3ccccc3C(=O)N3CCCN(C(=O)[C@]45CCC(C)(C)C[C@H]4C4=CC[C@@H]6[C@@]7(C)CC[C@H](OC(C)=O)C(C)(C)[C@@H]7CC[C@@]6(C)[C@]4(C)CC5)CC3)c3ccc(=[N+](CC)CC)cc-3oc2c1.[Cl-] | 10 nM | 170 nM | 40 nM | 30 nM | 30 nM | 30 nM | 17
– | C=C(C)[C@@H]1CC[C@]2(C(=O)O)CC[C@]3(C)[C@H](CC[C@@H]4[C@@]5(C)CC[C@H](O)C(C)(C)[C@@H]5CC[C@]43C)[C@@H]12 [BETULINIC ACID] | – | – | – | – | 17100 nM | 18300 nM | –
